In ChEMBL document CHEMBL4732146, “Nitric oxide-donating and reactive oxygen species-responsive prochelators based on 8-hydroxyquinoline as anticancer agents” (Eur J Med Chem, 2021):
Activity calls are given as the source filed them. The rule behind the calls is not given here.

Experiments:
PANC-1 = experiment: Cytotoxicity against human PANC-1 cells assessed as reduction in cell viability measured after 48 hrs by MTT assay; assay type: functional, cell-based; details: PANC-1, 48 h
How it was run: (§1)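 Cells seeded 6 × 10⁴ per well, cultured 24 h at 37 °C under 5% CO₂, then exposed to compound for 48 h, with or without 50 µM CuCl₂ or FeCl₃ co-incubation. MTT added for 4 h at 37 °C, formazan dissolved in DMSO, A490 read. IC50 reported as mean (SD), n = 3.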

SW1990 [1] = experiment: Cytotoxicity against human SW1990 cells assessed as reduction in cell viability measured after 48 hrs by MTT assay; assay type: functional, cell-based; details: SW1990, 48 h; how it was run: as §1
SW1990 [2] = experiment: Cytotoxicity against human SW1990 cells assessed as reduction in cell viability measured after 48 hrs in presence of CuCl2 by MTT assay; assay type: functional, cell-based; details: SW1990, 48 h; how it was run: as §1
[3] = Prodrug activation in NO at 100 uM measured after 1 hr by RP-HPLC analysis
How it was run: (§2)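 Compound (100 µM) incubated at 37 °C for 1 h with one of: ROS species (1 mM), NO solution (1 mM), GSH (200 µM), CuCl₂ (10 µM) or FeCl₃ (10 µM). Percent decomposed was determined by RP-HPLC (ODS column, 0.1% TFA water/methanol gradient, 1 mL/min, 256 nm).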

[4] = Stability of compound in presence of GSH at 100 uM measured after 1 hr by RP-HPLC analysis; assay type: physicochemical; how it was run: as §2
[5] = Stability of compound in presence of Fe3+ at 100 uM measured after 1 hr by RP-HPLC analysis; assay type: physicochemical; how it was run: as §2
[6] = Metal chelating activity assessed as compound-Cu2+ complex formation at 50 uM measured after 40 mins in absence of H2O2 by UV spectrophotometric method
How it was run: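 Stock in DMSO diluted into PBS (10 mM, pH 7.4) to a final 50 µM, with 50 µM CuCl₂ added and no H₂O₂. UV spectrum recorded over 40 min at room temperature.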

[7] = Metal chelating activity assessed as compound-Cu2+ complex formation by measuring change in wavelength at 50 uM measured after 40 mins in presence of H2O2 by UV spectrophotometric method
How it was run: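 Compound at 50 µM final in PBS (10 mM, pH 7.4) with 50 µM CuCl₂ and H₂O₂ (500 µM, 10 eq.). UV spectrum tracked over 40 min at room temperature, following peaks at 240, 382 and 210 nm.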

[8] = Drug metabolism in human SW1990 cells assessed as nitric oxide release at 8 to 12 uM measured after 24 hrs by DAF-FM DA probe based flow cytometry; assay type: ADME, cell-based; details: sw1990, 24 h, dose 8-12 µM
How it was run: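 SW1990 cells at 80% confluence loaded with 5 µM DAF-FM DA for 20 min at 37 °C, rinsed, then incubated with compound. Optional 1 h pretreatment with 50 µM carboxyl-PTIO before 12 µM treatment. Fluorescence read by flow cytometry (ex 495 / em 515 nm). Mean ± SD, n = 3.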

[9] = Drug metabolism in human SW1990 cells assessed as nitric oxide release by measuring increase in 3-nitrotyrosine-containing cytochrome-c expression at 8 to 12 uM measured after 24 hrs by Western blot analysis; assay type: ADME, cell-based; details: sw1990, 24 h
How it was run: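 SW1990 cells treated 24 h, or pretreated 1 h with carboxyl-PTIO (50 µM) before 24 h treatment. Mitochondrial proteins extracted and lysed (30 µg/lane), run on SDS-PAGE, blotted to PVDF and probed with anti-3-nitrotyrosine antibody. Mean ± SD, n = 3.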

SW1990 [10] = experiment: Cytotoxicity against human SW1990 cells assessed as reduction in cell viability at 10 to 20 uM measured after 48 hrs in presence of ROS quencher NAC by MTT assay; assay type: functional, cell-based; details: dose 10-20 µM
How it was run: (§3)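 SW1990 cells pretreated 1 h at 37 °C with 20 mM NAC or 50 µM carboxy-PTIO, then treated 48 h with compound at 10 or 20 µM. Percent cell death by MTT (A490). Mean ± SD, n = 3.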

SW1990 [11] = experiment: Cytotoxicity against human SW1990 cells assessed as reduction in cell viability at 10 to 20 uM measured after 48 hrs in presence of NO scavenger Carboxyl-PTIO by MTT assay; assay type: functional, cell-based; details: dose 10-20 µM; how it was run: as §3
SW1990 [12] = experiment: Induction of mitochondrial membrane potential loss in human SW1990 cells at 8 to 12 uM measured after 24 hrs by JC1 staining based flow cytometry; assay type: functional, cell-based; details: dose 8-12 µM
How it was run: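 SW1990 cells seeded at 5 × 10⁵ per well, grown 24 h, then exposed to compound for 24 h. Stained with JC-1 per kit instructions. Flow cytometry gave the percentage of cells with healthy or collapsed mitochondrial membrane potential. Mean ± SD, n = 3.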

SW1990 [13] = experiment: Induction of apoptosis in human SW1990 cells assessed as increase in cleaved caspase-3 expression at 8 to 12 uM measured after 24 hrs by Western blot analysis; assay type: functional, cell-based; details: dose 8-12 µM
How it was run: (§4)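 SW1990 cells seeded 5 × 10⁵ per well and grown 24 h at 37 °C, then treated 24 h. Lysates quantified by BCA, resolved by SDS-PAGE and transferred to nitrocellulose. Blocked in 5% milk, probed overnight at 4 °C for cleaved caspase-3, cleaved caspase-9, Bax and Bcl-2, then HRP secondary 2 h. ECL detection.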

SW1990 [14] = experiment: Induction of apoptosis in human SW1990 cells assessed as decrease in Bcl-2 expression at 8 to 12 uM measured after 24 hrs by Western blot analysis; assay type: functional, cell-based; details: dose 8-12 µM; how it was run: as §4
SW1990 [15] = experiment: Antitumor activity against human SW1990 cells xenografted in Balb/c nude mouse assessed as tumor size at 20 mg/kg, iv administered every 3 days measured after 21 days (reference value: 1.23 +/- 0.25 cm3); assay type: functional; details: time 21 day
How it was run: (§5)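 Male BALB/c nude mice, 3–5 weeks old, given 1 × 10⁷ SW1990 cells subcutaneously; when tumors reached about 65 mm³, randomised to groups of eight. Saline vehicle control, dosing intravenously every three days. Tumor size monitored every two days for three weeks; tumors dissected at sacrifice on day 21, volume = d² × D/2 (d smallest, D largest diameter). Mean ± SD.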

SW1990 [16] = experiment: Antitumor activity against human SW1990 cells xenografted in Balb/c nude mouse assessed as tumor growth inhibition at 20 mg/kg, iv administered every 3 days measured after 21 days relative to control; assay type: functional; details: 504 h, time 21 day, read-out: TGI; how it was run: as §5

O=C(NCCCOc1no[n+]([O-])c1S(=O)(=O)c1ccccc1)c1ccc2cccc(OCc3ccc(B(O)O)cc3)c2n1
IC50 (PANC-1): 10.5 µM
IC50 (SW1990 [1]): 8.83 µM
IC50 (SW1990 [2]): 1.2 µM
Drug metabolism [3]: Metabolite_Notdetected
Stabilty [4]: Stable
Stabilty [5]: Stable
Activity [6]: inactive
Activity [7]: 210 nm
Drug metabolism [8]: Metabolite_Detected
Drug metabolism [9]: Metabolite_Detected
Activity (SW1990 [10]): inactive
Activity (SW1990 [11]): inactive
Activity (SW1990 [12]): Active
Activity (SW1990 [13]): Active
Activity (SW1990 [14]): Active
Activity (SW1990 [15]): 0.47 cm3
inhibition in vivo at 20 mg/kg (SW1990 [16]): 61.8%
